Assay results taken from ChEMBL document CHEMBL1821590, “Novel dihydropyrimidines and its pyrazole derivatives: synthesis and pharmacological screening” (Eur J Med Chem, 2011).
Converted amounts (≈) assume the structure as drawn.

Test system: not listed separately
Assay: Antioxidant activity assessed as nitric oxide radical scavenging activity after 150 mins
Type: functional
Details: not given
Procedure, shortened: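 10 mM sodium nitroprusside (4 mL), PBS pH 7.4 (1 mL) and sample or ascorbic acid in DMSO (1 mL, 12.5–100 µg/mL), incubated 150 min at 25 °C. Nitrite detected with sulphanilic acid (5 min) then naphthylethylenediamine (30 min, diffused light). Read at […]. Triplicate. % inhibition = [1 − (Vt/Vc)] × 100. IC50 derived from it.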

Structure (SMILES) | IC50 [µg/mL]
CCOC(=O)c1cnn(-c2nc(-c3cccc(OC)c3OC)c(C#N)c(=O)n2C)c1N | 69 (≈ 163 µM)

Test system: not listed separately
Assay: Antioxidant activity assessed as hydrogen peroxide scavenging activity after 10 mins
Type: functional
Details: not given
Procedure, shortened: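 H2O2 (20 mM) in PBS pH 7.4. 1 mL of sample or ascorbic acid in methanol (12.5–100 µg/mL) added to 2 mL H2O2 solution. A230 read after 10 min. % inhibition = [1 − (Vt/Vc)] × 100. Triplicate, averaged. IC50 derived from % inhibition across concentrations.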

Structure (SMILES) | IC50 [µg/mL]
CCOC(=O)c1cnn(-c2nc(-c3cccc(OC)c3OC)c(C#N)c(=O)n2C)c1N | 67 (≈ 158 µM)

Test system: not listed separately
Assay: Antioxidant activity assessed as inhibition of lipid peroxidation using egg lecithin liposomes incubated for 1 hr
Type: functional
Details: not given
Procedure, shortened: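 Egg lecithin (3 mg/mL, phosphate buffer pH 7.4) sonicated 10 min to form liposomes. Sample or ascorbic acid (12.5–100 µg/mL) added. Peroxidation induced with FeCl3 and L-ascorbic acid, 1 h at 37 °C. Stopped with HCl/TCA/TBA/BHA, boiled 15 min, centrifuged, supernatant read at 532 nm. Triplicate. % inhibition vs control. IC50 derived.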

Structure (SMILES) | IC50 [µg/mL]
CCOC(=O)c1cnn(-c2nc(-c3cccc(OC)c3OC)c(C#N)c(=O)n2C)c1N | 57 (≈ 134 µM)

Test system: not listed separately
Assay: Antioxidant activity assessed as potassium ferricyanide ion reducing power after 20 mins
Type: functional
Details: not given
Procedure, shortened: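 Oyaizu method. Samples or ascorbic acid in DMF (12.5–100 µg/mL) mixed with 0.2 M phosphate buffer pH 6.6 and 1% potassium ferricyanide, 20 min at 50 °C. 10% TCA added, centrifuged. Supernatant mixed with water and 0.1% FeCl3, read at 700 nm. % = [(Vt/Vc) − 1] × 100. IC50 derived.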

Structure (SMILES) | IC50 [µg/mL]
CCOC(=O)c1cnn(-c2nc(-c3cccc(OC)c3OC)c(C#N)c(=O)n2C)c1N | 54 (≈ 127 µM)

Test system: not listed separately
Assay: Antiinflammatory activity assessed as inhibition of albumin denaturation at 100 ug/ml by UV-visible spectrophotometry
Type: functional
Details: not given
Procedure, shortened: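 Compounds dissolved in minimal DMF, diluted in PBS pH 7.4 (final DMF <2.5%). 1 mL test solution (100 µg/mL) plus 1 mL 1% albumin in PBS, 15 min at 27 ± 1 °C, then heated 10 min at 60 ± 1 °C. After cooling, turbidity read at 660 nm. % inhibition = [(Vt/Vc) − 1] × 100 against a no-drug control. Triplicate, averaged. Diclofenac standard.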

Structure (SMILES) | inhibition [%]
CCOC(=O)c1cnn(-c2nc(-c3cccc(OC)c3OC)c(C#N)c(=O)n2C)c1N | 33.9

Test system: Metaphire posthuma
Assay: Anthelmintic activity against Pheretima posthuma assessed as time taken for complete parasite paralysis at 0.1% w/v
Type: functional
Details: not given
Procedure, shortened: (§1)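 Earthworms (Pheretima posthuma) exposed to test solutions at 0.1, 0.2 and 0.5% w/v; time in minutes to complete paralysis (worms motionless) recorded. Albendazole as standard. Mean of three determinations ± S.D.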

Structure (SMILES) | Time [min]
CCOC(=O)c1cnn(-c2nc(-c3cccc(OC)c3OC)c(C#N)c(=O)n2C)c1N | 75.14

Test system: Metaphire posthuma
Assay: Anthelmintic activity against Pheretima posthuma assessed as time taken for complete parasite paralysis at 0.2% w/v
Type: functional
Details: not given
Procedure, shortened: as §1

Structure (SMILES) | Time [min]
CCOC(=O)c1cnn(-c2nc(-c3cccc(OC)c3OC)c(C#N)c(=O)n2C)c1N | 55.1

Test system: Metaphire posthuma
Assay: Anthelmintic activity against Pheretima posthuma assessed as time taken for complete parasite paralysis at 0.5% w/v
Type: functional
Details: not given
Procedure, shortened: as §1

Structure (SMILES) | Time [min]
CCOC(=O)c1cnn(-c2nc(-c3cccc(OC)c3OC)c(C#N)c(=O)n2C)c1N | 43.9

Test system: Metaphire posthuma
Assay: Anthelmintic activity against Pheretima posthuma assessed as time taken for parasite death at 0.1% w/v
Type: functional
Details: not given
Procedure, shortened: (§2)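 Earthworms (Pheretima posthuma, spelled Perituma posthuma in text) exposed to test compounds at 0.1, 0.2 and 0.5% w/v. Albendazole served as standard, with an untreated control. Paralysis was recorded as the time until worms became motionless, then time to death was recorded, in minutes. Each value is the mean of three determinations with S.D.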

Structure (SMILES) | Time [min]
CCOC(=O)c1cnn(-c2nc(-c3cccc(OC)c3OC)c(C#N)c(=O)n2C)c1N | 87.55

Test system: Metaphire posthuma
Assay: Anthelmintic activity against Pheretima posthuma assessed as time taken for parasite death at 0.2% w/v
Type: functional
Details: not given
Procedure, shortened: as §2

Structure (SMILES) | Time [min]
CCOC(=O)c1cnn(-c2nc(-c3cccc(OC)c3OC)c(C#N)c(=O)n2C)c1N | 62.12

Test system: Metaphire posthuma
Assay: Anthelmintic activity against Pheretima posthuma assessed as time taken for parasite death at 0.5% w/v
Type: functional
Details: not given
Procedure, shortened: as §2

Structure (SMILES) | Time [min]
CCOC(=O)c1cnn(-c2nc(-c3cccc(OC)c3OC)c(C#N)c(=O)n2C)c1N | 52.69

Test system: Escherichia coli
Assay: Antimicrobial activity against Escherichia coli at 25 ug/ml by agar plate diffusion technique
Type: functional
Details: read-out: IZ
Procedure, shortened: (§3)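 Agar plate diffusion against E. coli, P. aeruginosa, S. aureus and B. subtilis, with compounds at 25, 50 and 100 µg/mL. Streptomycin as standard.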

Structure (SMILES) | zone of inhibition at 25 µg/mL [mm]
CCOC(=O)c1cnn(-c2nc(-c3cccc(OC)c3OC)c(C#N)c(=O)n2C)c1N | 10.3

Test system: Escherichia coli
Assay: Antimicrobial activity against Escherichia coli at 50 ug/ml by agar plate diffusion technique
Type: functional
Details: read-out: IZ
Procedure, shortened: as §3

Structure (SMILES) | zone of inhibition at 50 µg/mL [mm]
CCOC(=O)c1cnn(-c2nc(-c3cccc(OC)c3OC)c(C#N)c(=O)n2C)c1N | 12.4

Test system: Escherichia coli
Assay: Antimicrobial activity against Escherichia coli at 100 ug/ml by agar plate diffusion technique
Type: functional
Details: read-out: IZ
Procedure, shortened: as §3

Structure (SMILES) | zone of inhibition at 100 µg/mL [mm]
CCOC(=O)c1cnn(-c2nc(-c3cccc(OC)c3OC)c(C#N)c(=O)n2C)c1N | 16.2

Test system: Pseudomonas aeruginosa
Assay: Antimicrobial activity against Pseudomonas aeruginosa at 25 ug/ml by agar plate diffusion technique
Type: functional
Details: read-out: IZ
Procedure, shortened: as §3

Structure (SMILES) | zone of inhibition at 25 µg/mL [mm]
CCOC(=O)c1cnn(-c2nc(-c3cccc(OC)c3OC)c(C#N)c(=O)n2C)c1N | 9.9

Test system: Pseudomonas aeruginosa
Assay: Antimicrobial activity against Pseudomonas aeruginosa at 50 ug/ml by agar plate diffusion technique
Type: functional
Details: read-out: IZ
Procedure, shortened: as §3

Structure (SMILES) | zone of inhibition at 50 µg/mL [mm]
CCOC(=O)c1cnn(-c2nc(-c3cccc(OC)c3OC)c(C#N)c(=O)n2C)c1N | 12.3

Test system: Pseudomonas aeruginosa
Assay: Antimicrobial activity against Pseudomonas aeruginosa at 100 ug/ml by agar plate diffusion technique
Type: functional
Details: read-out: IZ
Procedure, shortened: as §3

Structure (SMILES) | zone of inhibition at 100 µg/mL [mm]
CCOC(=O)c1cnn(-c2nc(-c3cccc(OC)c3OC)c(C#N)c(=O)n2C)c1N | 17.4

Test system: Bacillus subtilis
Assay: Antimicrobial activity against Bacillus subtilis at 25 ug/ml by agar plate diffusion technique
Type: functional
Details: read-out: IZ
Procedure, shortened: as §3

Structure (SMILES) | zone of inhibition at 25 µg/mL [mm]
CCOC(=O)c1cnn(-c2nc(-c3cccc(OC)c3OC)c(C#N)c(=O)n2C)c1N | 11.6

Test system: Bacillus subtilis
Assay: Antimicrobial activity against Bacillus subtilis at 50 ug/ml by agar plate diffusion technique
Type: functional
Details: read-out: IZ
Procedure, shortened: as §3

Structure (SMILES) | zone of inhibition at 50 µg/mL [mm]
CCOC(=O)c1cnn(-c2nc(-c3cccc(OC)c3OC)c(C#N)c(=O)n2C)c1N | 15.1

Test system: Bacillus subtilis
Assay: Antimicrobial activity against Bacillus subtilis at 100 ug/ml by agar plate diffusion technique
Type: functional
Details: read-out: IZ
Procedure, shortened: as §3

Structure (SMILES) | zone of inhibition at 100 µg/mL [mm]
CCOC(=O)c1cnn(-c2nc(-c3cccc(OC)c3OC)c(C#N)c(=O)n2C)c1N | 19.2

Test system: Staphylococcus aureus
Assay: Antimicrobial activity against Staphylococcus aureus at 25 ug/ml by agar plate diffusion technique
Type: functional
Details: read-out: IZ
Procedure, shortened: as §3

Structure (SMILES) | zone of inhibition at 25 µg/mL [mm]
CCOC(=O)c1cnn(-c2nc(-c3cccc(OC)c3OC)c(C#N)c(=O)n2C)c1N | 10.3

Test system: Staphylococcus aureus
Assay: Antimicrobial activity against Staphylococcus aureus at 50 ug/ml by agar plate diffusion technique
Type: functional
Details: read-out: IZ
Procedure, shortened: as §3

Structure (SMILES) | zone of inhibition at 50 µg/mL [mm]
CCOC(=O)c1cnn(-c2nc(-c3cccc(OC)c3OC)c(C#N)c(=O)n2C)c1N | 14.1

Test system: Staphylococcus aureus
Assay: Antimicrobial activity against Staphylococcus aureus at 100 ug/ml by agar plate diffusion technique
Type: functional
Details: read-out: IZ
Procedure, shortened: as §3

Structure (SMILES) | zone of inhibition at 100 µg/mL [mm]
CCOC(=O)c1cnn(-c2nc(-c3cccc(OC)c3OC)c(C#N)c(=O)n2C)c1N | 18.7

Test system: Candida albicans
Assay: Antimicrobial activity against Candida albicans at 25 ug/ml by paper disc method
Type: functional
Details: read-out: IZ
Procedure, shortened: (§4)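 Paper disc method against A. niger and C. albicans, with compounds at 25, 50 and 100 µg/mL. Amphotericin-B as standard.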

Structure (SMILES) | zone of inhibition at 25 µg/mL [mm]
CCOC(=O)c1cnn(-c2nc(-c3cccc(OC)c3OC)c(C#N)c(=O)n2C)c1N | 9.41

Test system: Candida albicans
Assay: Antimicrobial activity against Candida albicans at 50 ug/ml by paper disc method
Type: functional
Details: read-out: IZ
Procedure, shortened: as §4

Structure (SMILES) | zone of inhibition at 50 µg/mL [mm]
CCOC(=O)c1cnn(-c2nc(-c3cccc(OC)c3OC)c(C#N)c(=O)n2C)c1N | 13.5

Test system: Candida albicans
Assay: Antimicrobial activity against Candida albicans at 100 ug/ml by paper disc method
Type: functional
Details: read-out: IZ
Procedure, shortened: as §4

Structure (SMILES) | zone of inhibition at 100 µg/mL [mm]
CCOC(=O)c1cnn(-c2nc(-c3cccc(OC)c3OC)c(C#N)c(=O)n2C)c1N | 17

Test system: Aspergillus niger
Assay: Antimicrobial activity against Aspergillus niger at 25 ug/ml by paper disc method
Type: functional
Details: read-out: IZ
Procedure, shortened: as §4

Structure (SMILES) | zone of inhibition at 25 µg/mL [mm]
CCOC(=O)c1cnn(-c2nc(-c3cccc(OC)c3OC)c(C#N)c(=O)n2C)c1N | 10.8

Test system: Aspergillus niger
Assay: Antimicrobial activity against Aspergillus niger at 50 ug/ml by paper disc method
Type: functional
Details: read-out: IZ
Procedure, shortened: as §4

Structure (SMILES) | zone of inhibition at 50 µg/mL [mm]
CCOC(=O)c1cnn(-c2nc(-c3cccc(OC)c3OC)c(C#N)c(=O)n2C)c1N | 12.1

Test system: Aspergillus niger
Assay: Antimicrobial activity against Aspergillus niger at 100 ug/ml by paper disc method
Type: functional
Details: read-out: IZ
Procedure, shortened: as §4

Structure (SMILES) | zone of inhibition at 100 µg/mL [mm]
CCOC(=O)c1cnn(-c2nc(-c3cccc(OC)c3OC)c(C#N)c(=O)n2C)c1N | 18.9
